Experimental data from publication PMC11559620 (Science Advances, 2024).
“Also recorded” adds a separate entry of the source. Where two headings read alike, the source gives them in different places.

What was measured:
NHX1 = assay: Yeast two-hybrid assay, CMD1 with NHX1; format: cell-based, Arabidopsis; details: fig. S1A
NHX1 to NHX4 = assay: Yeast two-hybrid assay, CML17 with vacuolar NHX1 to NHX4; format: cell-based, Arabidopsis; details: fig. S1B
In short: (§1)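 Strain AH109 was cotransformed with NHX C-terminal fragments in pGBKT7 (GAL4 BD) and CML17 or CML18 in pGADT7 (GAL4 AD), selected on YNB-Trp-Leu. Cultures were grown at 28°C to saturation (OD600 ~2), then 5-μl drops of 10-fold dilutions were spotted on YNB-Trp-Leu, -His-Trp-Leu and -Ade-Trp-Leu. Plates were incubated at 28°C for 3–4 days. p53/pSV40 served as positive control, empty vectors as negative.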

[1] = target: CML-BD peptide, synthetic peptide of the CML18-binding motif of NHX1 (residues D485 to R518) (Arabidopsis thaliana); assay: ITC
[2] = target: CML-BD peptide, synthetic peptide of the CML18-binding motif of NHX1 (residues D485 to R518) (Arabidopsis thaliana); assay: ITC; remark: listed apart in the source
AXT3K strain [3] = assay: Complementation assay, hygromycin B resistance of yeast AXT3K; format: cell-based, Saccharomyces cerevisiae
AXT3K strain [4] = assay: Growth of AXT3K in pH-buffered liquid media with hygromycin B; format: cell-based, Saccharomyces cerevisiae; details: buffered at acidic or neutral pH; OD600 after 24h
In short: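 Strain AXT3K (ena1-4, nha1 and nhx1 deletions; HygB-sensitive) carried NHX1 alleles in pDR195, selected on YNB lacking His and Ura. Cultures were grown overnight at 30°C and adjusted to OD600 0.5. Then 20 μl was inoculated into 200 μl liquid medium per well and serially diluted 10-fold. Incubation was at 30°C, with OD600 read at 24 and 48 h. Three independent transformants were tested per construct.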

CML18 [5] = assay: Yeast two-hybrid assay, interaction with CML18; format: cell-based, Arabidopsis; details: C-terminal cytosolic fragments; selective YNB media
In short: as §1

yeast vacuoles = assay: Vacuolar pH of yeast by BCECF-AM; format: cell-based, Saccharomyces cerevisiae; details: n = 8
CBD = assay: Split-ubiquitin assay, interaction of pore domain with CBD; format: cell-based, Arabidopsis; details: yeast; YNB without adenine and histidine, 3 days at 28°C
In short: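 Split-ubiquitin assay in yeast: NHX1 pore domain (residues M1–T292) was fused to Cub-PLV (pMetYCgate). The CBD (S486–G516) or the intervening loop (L453–N480) was fused to NubG (pNXgate32). KAT1 served as dimerisation positive control and CBD negative control. Double transformants were spotted on YNB with and without adenine and histidine. Expression was checked by HA/c-Myc immunoblot.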

CML18 [6] = assay: Bimolecular fluorescence complementation, interaction with CML18; format: cell-based, Arabidopsis; details: leaves of N. benthamiana
In short: (§2)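 Agrobacterium GV3101 carrying BiFC constructs was co-infiltrated with a p19-transformed strain into 5- to 6-week-old N. benthamiana leaves. Full-length NHX1 or NHX2 and CML18 were each fused to complementary halves of eYFP. Empty pSPYCE(M) served as negative control. The lower epidermis was imaged by confocal microscopy (515-nm laser, 60× objective) under constant imaging settings, using a YFP filter.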

NHX2 = assay: Bimolecular fluorescence complementation, interaction with NHX2; format: cell-based, Arabidopsis; details: leaves of N. benthamiana
In short: as §2

C terminus of NHX1 = assay: Yeast two-hybrid assay, dimerization with C terminus of NHX1; format: cell-based, Arabidopsis; details: fig. S2; cytosolic C-terminal domains

Molecule: CMD1: the only calmodulin protein produced in S. cerevisiae
- interaction with NHX1 (Y2H) (NHX1): negative results

B1: CML17: calmodulin-like protein of Arabidopsis, At1g32250 (protein)
chain: MSHKVSKKLDEEQINELREIFRSFDRNKDGSLTQLELGSLLRALGVKPSPDQFETLIDKADTKSNGLVEFPEFVALVSPELLSPAKRTTPYTEEQLLRLFRIFDTDGNGFITAAELAHSMAKLGHALTVAELTGMIKEADSDGDGRINFQEFAKAINSAAFDDIWG
modifications: left off: Gal4 activation domain (vector pGADT7), end not stated, kept
- interaction with vacuolar NHX1 to NHX4 (Y2H) (NHX1 to NHX4): failed to demonstrate interaction

B2: CML18, recombinant, purified (natural protein)
chain: MSCDGGKPAPAKLGDEQLAELREIFRSFDQNKDGSLTELELGSLLRSLGLKPSQDQLDTLIQKADRNNNGLVEFSEFVALVEPDLVKCPYTDDQLKAIFRMFDRDGNGYITAAELAHSMAKLGHALTAEELTGMIKEADRDGDGCIDFQEFVQAITSAAFDNAWG
- Kd [1]: 2.21 µM
- Kd [2]: 3.02 µM
- stoichiometry N (CML-BD binding sites per CML18 monomer) [2]: 2

B3: D506N (protein, UniProt Q68KI4 1-538, looked up, variant D506N)
Sodium/hydrogen exchanger 1: MLDSLVSKLPSLSTSDHASVVALNLFVALLCACIVLGHLLEENRWMNESITALLIGLGTGVTILLISKGKSSHLLVFSEDLFFIYLLPPIIFNAGFQVKKKQFFRNFVTIMLFGAVGTIISCTIISLGVTQFFKKLDIGTFDLGDYLAIGAIFAATDSVCTLQVLNQDETPLLYSLVFGEGVVNDATSVVVFNAIQSFDLTHLNHEAAFHLLGNFLYLFLLSTLLGAATGLISAYVIKKLYFGRHSTDREVALMMLMAYLSYMLAELFDLSGILTVFFCGIVMSHYTWHNVTESSRITTKHTFATLSFLAETFIFLYVGMDALDIDKWRSVSDTPGTSIAVSSILMGLVMVGRAAFVFPLSFLSNLAKKNQSEKINFNMQVVIWWSGLMRGAVSMALAYNKFTRAGHTDVRGNAIMITSTITVCLFSTVVFGMLTKPLISYLLPHQNATTSMLSDDNTPKSIHIPLLDQDSFIEPSGNHNVPRPDSIRGFLTRPTRTVHYYWRQFNDSFMRPVFGGRGFVPFVPGSPTERNPPDLSKA
- HygB resistance / protein activity in AXT3K (AXT3K strain [3]; YPD + HygB (50 μg/ml), 30°C): inactive; also recorded: unable to suppress the sensitivity of the nhx1 mutant to HygB
- HygB resistance / protein activity in AXT3K (AXT3K strain [3]; in combination with H499L): inactive
- activity irrespective of pH of growth media (AXT3K strain [4]): inactive
- interaction with CML18 (Y2H) (CML18 [5]): lost the ability to bind CML18
- vacuolar pH (pHvac) (yeast vacuoles): overly acidic

B4: pore domain (TM1 to TM9): pore domain of NHX1 (residues M1 to T292) fused to Cub-PLV (protein)
chain: MLDSLVSKLPSLSTSDHASVVALNLFVALLCACIVLGHLLEENRWMNESITALLIGLGTGVTILLISKGKSSHLLVFSEDLFFIYLLPPIIFNAGFQVKKKQFFRNFVTIMLFGAVGTIISCTIISLGVTQFFKKLDIGTFDLGDYLAIGAIFAATDSVCTLQVLNQDETPLLYSLVFGEGVVNDATSVVVFNAIQSFDLTHLNHEAAFHLLGNFLYLFLLSTLLGAATGLISAYVIKKLYFGRHSTDREVALMMLMAYLSYMLAELFDLSGILTVFFCGIVMSHYTWHNVT
modifications: left off: Cub-PLV, end not stated, kept
- interaction with CBD (split-ubiquitin) (CBD): confirmed

B5: NHX1: vacuolar K+/H+ exchanger of Arabidopsis; C-terminal T435 to A538 in Y2H (protein, UniProt Q68KI4 435-538, looked up, fragment)
chain: TKPLISYLLPHQNATTSMLSDDNTPKSIHIPLLDQDSFIEPSGNHNVPRPDSIRGFLTRPTRTVHYYWRQFDDSFMRPVFGGRGFVPFVPGSPTERNPPDLSKA
- HygB resistance / protein activity in AXT3K (AXT3K strain [3]; YPD + HygB (50 μg/ml), 30°C): suppressed the HygB sensitivity
- interaction with CML18 (BiFC) (CML18 [6]): interacted with CML18
- interaction with NHX2 (BiFC) (NHX2): interacted with NHX2-cYFP
- interaction with CML18 (Y2H) (CML18 [5]): strongly; also recorded: CML18 binding was confirmed
- homodimerization / heterodimerization (Y2H) (C terminus of NHX1): positive results
